# Screening data deposited in PubChem BioAssay by The Scripps Research Institute Molecular Screening Center.
# Shown are actives, neighbours in structure and some others; about 2.2% of the full set was active somewhere.
# SIAE inh: human SIAE inhibitors, primary screen, biochemical, fluorescence polarization, FP-Rh probe, 1536-well HTS. Sialate O-acetylesterase (Homo sapiens), Q9HAT2. AID 1053197, 2014. SIAE FP-Rh probe binding. 0.69% of 370,000 active. inhibition, % at 9.66 µM;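 active = inhibition above a cutoff: mean of compounds within the control limits plus 3 SD of those, cut at about 17% in these data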;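 also: 0% = plate median of compound wells and 100% = probe without SIAE protein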
# TCR-CD3 inh: inhibitors of human TCR-CD3 interaction, primary screen, biochemical, fluorescence, TAMRA-labeled TCR probe | inhibition, % at 9.4 µM | AID 651800, 2012 | T-cell receptor (TCR) | 0.37% of 360,000 active; in the data active = inhibition above about 19%;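 also: recombinant mutant TCR 2C K166C tagged with TAMRA read by polarization; 0% = receptor in buffer alone and 100% = receptor with positive control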
# HTRA1 inh: HTRA1 serine protease inhibitors, primary screen, biochemical, fluorescence polarization, HTS; Q92743; recombinant HTRA1, FP-rhodamine activity-based probe; inhibition, % at 5.96 µM; 0.5% of 340,000 active; AID 504803, 2011; in the data active = inhibition above about 36%;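 also: 0% = enzyme with DMSO and 100% = wells lacking enzyme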
# TDP2 inh: human TDP2 enzyme inhibitors, primary screen, biochemical, epi absorbance, recombinant enzyme; inhibition, % at 12.8 µM; Tyrosyl-DNA phosphodiesterase 2 (Homo sapiens), O95551; AID 720702, 2013; T5PNP hydrolysis, p-nitrophenol absorbance 415 nm; 0.34% of 370,000 active;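 active = inhibition above the mean of all tested compounds plus 3 SD, set per campaign, cut at about 25% in these data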;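 also: 0% = DMSO with enzyme and 100% = buffer with substrate but no TDP2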
# Target sequence (O95551 whole entry, looked up): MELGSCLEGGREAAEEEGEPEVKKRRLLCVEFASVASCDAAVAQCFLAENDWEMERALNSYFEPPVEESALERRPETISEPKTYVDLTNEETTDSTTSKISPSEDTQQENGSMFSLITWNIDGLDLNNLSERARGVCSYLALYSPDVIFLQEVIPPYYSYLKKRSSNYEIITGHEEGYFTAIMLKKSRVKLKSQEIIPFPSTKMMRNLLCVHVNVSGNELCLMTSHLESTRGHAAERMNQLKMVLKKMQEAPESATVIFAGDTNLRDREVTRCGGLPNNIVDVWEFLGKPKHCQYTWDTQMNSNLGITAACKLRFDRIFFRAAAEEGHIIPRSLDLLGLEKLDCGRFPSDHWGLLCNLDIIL
#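 Assay system: recombinant human TDP2 / Reagent: T5PNP substrate at 5 mM, a TopII-DNA adduct mimic / Measured by: epi absorbance from released p-nitrophenol / Evaluation: % inhibition relative to enzyme-containing and enzyme-free wells / Control set: enzyme-free and DMSO wells / Replicates: each compound tested once, singlicate / Schedule: enzyme reaction with compound for 2 h at 37 °C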
# LEDGF integ inh: blockers of LEDGF/p75-dependent integrase strand transfer – biochemical, TR-FRET, high throughput, primary screen; inhibition, % at 3.7 µM; AID 743269, 2014; TR-FRET IN-LEDGF/p75 DNA integration, Eu/Cy5; 0.64% of 370,000 active; HIV-1 integrase (with human LEDGF/p75);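 active = inhibition above the screen-wide mean plus 3 SD, cut at about 13% in these data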;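 also: signal is the Cy5 over europium emission ratio at 671 and 618 nm; 0% = plate median of compound wells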
# ABHD4 inh: ABHD4 inhibitors, primary screen, biochemical, fluorescence polarization, mouse | purified mABHD4, FP-Rh probe fluorescence polarization | inhibition, % at 8.92 µM | 0.54% of 370,000 active | AID 720543, 2013;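 active = inhibition exceeding the mean over every tested compound plus 3 SD, cut at about 30% in these data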;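 also: 0% = plate median of compound wells and 100% = S159A mutant with DMSO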
# Target sequence (Q8VD66 whole entry, looked up): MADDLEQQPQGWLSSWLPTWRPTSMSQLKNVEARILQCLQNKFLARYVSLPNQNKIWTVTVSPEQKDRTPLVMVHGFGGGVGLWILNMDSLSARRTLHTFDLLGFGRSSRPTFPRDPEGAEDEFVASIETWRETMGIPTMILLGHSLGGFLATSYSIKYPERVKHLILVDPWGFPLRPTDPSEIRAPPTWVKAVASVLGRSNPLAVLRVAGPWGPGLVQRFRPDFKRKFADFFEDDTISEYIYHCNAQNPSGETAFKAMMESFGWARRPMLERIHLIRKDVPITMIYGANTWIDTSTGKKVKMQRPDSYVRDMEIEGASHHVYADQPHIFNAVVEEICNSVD
#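 Test system: mABHD4 protein; Read-out basis: % inhibition; Incubation: 45 min + 60 min at 25 °C; Repeats: single replicate; Technique: fluorescence polarization with parallel and perpendicular emission, 525/598 nm; Compound: 8.92 µM, single dose; Benchmarks: full inhibition S159A mutant plus DMSO, zero as sample-well median.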
# ABHD4 confirm: ABHD4 inhibitors, retest, confirmation, biochemical, fluorescence polarization, mouse. purified mABHD4, FP-Rh probe fluorescence polarization. inhibition, % at 8.92 µM. 55% of 1,800 active. shares compounds with ABHD4 inh;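 active = mean inhibition across replicates above the hit cutoff set in the primary screen, cut at about 30% in these data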;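 also: 0% = wild-type ABHD4 with DMSO and 100% = catalytically dead S159A mutant with DMSO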
# * hit, by the source's call; x = no result given.
SMILES,SIAE inh,TCR-CD3 inh,HTRA1 inh,TDP2 inh,LEDGF integ inh,ABHD4 inh,ABHD4 confirm
CC(C(=O)Nc1ccc(C(=O)O)c(O)c1)N1C(=O)/C(=C\c2ccco2)SC1=S (configuration not stated),x,x,9.3,x,x,x,x
Cc1cccc(C(=O)Nc2sc(-c3ccccc3)cc2C(=O)O)c1,-78.0,-5.5,-11.3,5.2,-3.3,51.2*,52.6*
CCOC(=O)c1c(C)oc2ccc(OC(=O)N3CCOCC3)cc12,2.4,5.7,-1.7,-0.3,1.7,39.8*,39.8*
Cc1cc(/C=C2\SC(=S)NC2=O)c(C)n1-c1ccc(O)cc1,-9.4,3.7,-17.5,-6.3,1.9,35.4*,43.7*
Cc1cccn2c(CNCCSc3nccn3C)c(C(=O)N3CCCCC3)nc12,-7.8,7.8,-1.4,-2.4,-3.5,34.8*,-5.6
Cc1[nH]c2c(ccc3ccccc32)c1C1C(CCN)C1(C)C (configuration not stated),4.5,-9.0,23.5,-6.3,-4.7,30.4*,47.0*
O=C(O)c1ccc2c(c1)C(=O)N(c1ccc(Nc3ccccc3)cc1)C2=O,8.0,-1.4,12.6,17.9,3.8,30.6*,18.1
CSc1ccc(C2C(C#N)=C(N)Oc3c2ccc(=O)c2c(C)oc(C)c32)cc1 (configuration not stated),5.9,1.5,36.0,-3.1,-2.3,18.8,x
CC(=O)NC(=S)Nc1cccc([N+](=O)[O-])c1,6.2,0.8,2.0,2.3,-2.2,-1.4,x
CCOc1ccc(CCNC(=O)CS(=O)Cc2nc(-c3ccc(C)cc3)oc2C)cc1 (configuration not stated),-2.3,2.2,1.4,-4.4,1.2,30.4*,-13.9
COc1ccc(-c2csc(Nc3ccc(S(=O)(=O)Nc4cc(OC)nc(OC)n4)cc3)n2)cc1,13.2,7.5,1.7,-2.0,2.4,26.9,x
CN1C(=O)c2cc(NS(=O)(=O)c3cccc(F)c3)ccc2OC[C@@H]2O[C@H](CC(=O)O)CC[C@H]21,-1.3,x,x,-1.6,3.4,-2.8,x
COC(=O)C1CN(Cc2cn(Cc3ccc(C)cc3)nn2)CCS(=O)(=O)N1Cc1ccc(F)cc1 (configuration not stated),0.7,x,x,3.5,7.3,-3.8,x
Cc1nc2nc(C)n(CCN3CCOCC3)c(=O)c2c(-c2cccc([N+](=O)[O-])c2)c1C(=O)CCCCCCCCCCN1CCC(c2ccccc2)(c2ccccc2)CC1,9.0,3.3,-38.8,-10.2,-2.8,30.1*,39.1*
O=C(Nc1ccc2c(c1)OCO2)OC1CC2CC1[C@H]1CCCCN1[C@H]2Cc1ccccc1 (some centres not stated),0.8,x,x,7.3,-3.7,-7.1,x
COc1cc(NS(=O)(=O)c2ccc(Nc3nc(-c4ccccn4)cs3)cc2)nc(OC)n1,-1.3,-11.8,11.7,1.1,-1.0,35.1*,31.3*
CCOC(=O)N1CCC(=NNc2nc3ccccc3s2)CC1,4.2,-1.0,2.7,2.2,-4.5,38.4*,-3.1
C#CCN(C[C@H]1[C@H](OC(=O)Nc2c(C)noc2C)[C@H](OC(=O)Nc2c(C)noc2C)CN(C(=O)OC(C)C)N1C(=O)OC(C)C)S(=O)(=O)c1ccc(C)cc1,1.6,4.0,x,-15.3,0.2,-4.2,x
COc1cc(CN2CCN(Cc3ccco3)CC2)cc(OC)c1,0.0,0.9,6.7,22.6,-0.1,12.1,x
Cc1ccc2c(c1)N1C(=O)c3ccccc3C1C1=C(CC(C)(C)CC1=O)N2 (configuration not stated),0.1,-5.3,-3.4,2.1,1.5,30.4*,45.8*
O=C(CCc1c[nH]c2ccccc12)Nc1ccc(Nc2cccnc2)c(Br)c1,16.7,-6.0,x,-2.6,-4.4,14.1,x
CN(Cc1ccccc1)Cc1c(O)ccc2ccccc12,5.3,9.0,0.6,14.3,4.2,9.4,x
CCN(CC)CCCn1c2c(c(SCC(=O)Nc3cc(C)on3)nc1=O)CCC2,5.4,8.6,1.4,5.2,-0.2,5.7,x
Cc1nn(-c2ccccc2)c(Cl)c1/C=N/Nc1ccc(S(=O)(=O)Nc2ccccc2C(=O)O)cc1[N+](=O)[O-],17.6*,0.3,6.4,3.0,2.3,41.9*,62.0*
C=CCCC1CN(Cc2ccc(OC)cc2)S(=O)(=O)c2c(NCc3cc(OC)c(OC)c(OC)c3)cccc2O1 (configuration not stated),-0.4,-0.1,x,8.1,-3.3,-5.2,x
SMILES,SIAE inh,TCR-CD3 inh,HTRA1 inh,TDP2 inh,LEDGF integ inh,ABHD4 inh,ABHD4 confirm
Cc1ccc(S(=O)(=O)N2CCN(C(=O)CN(Cc3ccco3)Cc3cccs3)CC2)cc1,-3.3,-1.8,-2.1,0.9,2.6,-1.4,x
O=c1[nH]c(S)c(/C=C2\C=Nc3ccccc32)s1,-1.9,-7.7,x,3.9,9.8,30.1*,35.4*
CCC[C@H]1[C@@H](NC(=O)c2cccc(Cl)c2)CC[C@@]23CCCN2C(=O)CCC[C@@H]13,-5.1,x,x,-4.7,4.1,-1.3,x
S=C(SCc1cc(Cl)cc2c1OCOC2)N1CCSCC1,-6.6,-10.5,x,2.5,-3.5,-7.5,x
CC(C)CCN1C(=O)c2cccc3c(N)ccc(c23)C1=O,14.3,-2.3,14.2,-11.1,-5.3,50.1*,61.6*
CC[C@@H](C)[C@@H]1CN([C@@H](CN2CCC[C@H]2CN2C(N)=NC[C@H]2CC(C)C)C(C)C)C(=N)N1CCc1ccc(Cl)c(Cl)c1,6.4,-7.5,8.6,-2.3,-3.1,34.9*,46.5*
O=C1NN(c2ccccc2)C(=O)/C1=C\c1ccc(-c2cc([N+](=O)[O-])ccc2O)o1,2.3,-0.3,15.0,2.0,13.0,33.6*,44.3*
COCCCNC(=O)C[C@@H]1C[C@@]2(C(=O)OC)CCCCC=C2N(Cc2ccc(Cl)cc2Cl)C1=O,2.2,1.0,x,-5.5,-3.6,-3.4,x
C=CCCC1CN(Cc2ccc(OC)cc2)S(=O)(=O)c2c(Oc3ccc(F)cc3OC)cccc2O1 (configuration not stated),-8.2,-0.8,x,-5.9,-0.8,-12.8,x
CCc1nc2ccc(C(=O)Nc3cc(-c4ccccc4)ccc3OC)cn2c1N(CC)Cc1cccc(Br)c1,1.8,1.8,x,2.1,-2.0,30.6*,26.8
C=CCNc1nc(NCCCN2CCCC2=O)c2sc(-c3ccccc3)cc2n1,-3.0,1.7,x,-10.8,-3.2,-5.5,x
